Here are results for eleven compounds from ChEMBL document CHEMBL2046418, “Pyrrolidinobenzoic acid inhibitors of influenza virus neuraminidase: the hydrophobic side chain influences type A subtype selectivity” (Bioorg Med Chem, 2012).

Test [1] can be described thus: Inhibition of Influenza B virus (B/Malaysia/2506/2004) neuraminidase using fluorogenic substrate 2'-(4-methylumbelliferyl)-alpha-D-N-acetylneuraminic acid preincubated with inhibitor for 30 mins measured after 15 mins by fluorescence analysis. An outline of the steps: (§1)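 Purified intact virions served as the NA source. They were preincubated 30 min at room temperature with two-fold inhibitor dilutions in 50 mM sodium acetate pH 6.0, 100 µM CaCl2, 320 µM MgCl2 and 60 mM NaCl. 100 µM MUNANA was added, then incubated 15 min at 37 °C and stopped with 5 volumes 0.2 M glycine-NaOH pH 11. IC50 came from a log(inhibitor)-normalized response fit, cross-checked from the linear region of fractional activity versus concentration.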

The target in test [2] is T1, Neuraminidase (Influenza A virus, UniProt B4URF0). In words: Inhibition of Influenza A virus (A/Uruguay/716/2007(H3N2)) neuraminidase using fluorogenic substrate 2'-(4-methylumbelliferyl)-alpha-D-N-acetylneuraminic acid preincubated with inhibitor for 30 mins measured after 15 mins by fluorescence analysis. An outline of the steps:
as §1

The target in test [3] is T1, Neuraminidase. The test is described as follows: Inhibition of Influenza A virus (A/Solomon Islands/3/2006(H1N1)) neuraminidase using fluorogenic substrate 2'-(4-methylumbelliferyl)-alpha-D-N-acetylneuraminic acid preincubated with inhibitor for 30 mins measured after 15 mins by fluorescence analysis. The essentials: as §1
Test [4] in a line: Inhibition of Influenza B virus (B/Malayasia/5206/04) neuraminidase using fluorogenic substrate 2'-(4-methylumbelliferyl)-alpha-D-N-acetylneuraminic acid preincubated with inhibitor for 30 mins measured after 15 mins by fluorescence analysis. An outline of the steps: as §1
Test [5] concerns the target T1, Neuraminidase. The test is described as follows: Inhibition of Influenza A virus (A/Wisconsin/67/2005(H3N2)) neuraminidase using fluorogenic substrate 2'-(4-methylumbelliferyl)-alpha-D-N-acetylneuraminic acid preincubated with inhibitor for 30 mins measured after 15 mins by fluorescence analysis. The essentials: as §1
Test [6] has as its target T1, Neuraminidase. In words: Inhibition of Influenza A virus (A/Oklahoma/3052/2009(H1N1)) neuraminidase using fluorogenic substrate 2'-(4-methylumbelliferyl)-alpha-D-N-acetylneuraminic acid preincubated with inhibitor for 30 mins measured after 15 mins by fluorescence analysis. An outline of the steps: as §1
In test [7] the target is Neuraminidase (Influenza B virus (strain B/Lee/1940), UniProt P03474). In words: Inhibition of Influenza B virus (B/Lee/1940) neuraminidase using fluorogenic substrate 2'-(4-methylumbelliferyl)-alpha-D-N-acetylneuraminic acid preincubated with inhibitor for 30 mins measured after 15 mins by fluorescence analysis. The essentials: (§2)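 Enzyme source was purified intact virions. Then 100 μM 2'-(4-methylumbelliferyl)-α-D-N-acetylneuraminic acid was added and incubated 15 min at 37 °C. Reactions were stopped with 0.2 M glycine-NaOH pH 11. IC50 came from normalized log(inhibitor)-response fitting, cross-checked against the linear region of fractional activity versus concentration.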

The target in test [8] is Neuraminidase (Influenza A virus (strain A/Udorn/307/1972 H3N2), UniProt P0DOF9). In words: Inhibition of Influenza A virus (A/udorn/1972(H3N2)) neuraminidase using fluorogenic substrate 2'-(4-methylumbelliferyl)-alpha-D-N-acetylneuraminic acid preincubated with inhibitor for 30 mins measured after 15 mins by fluorescence analysis. The essentials: as §1
The target of test [9] is T1, Neuraminidase. In words: Inhibition of influenza A virus avian N9 neuraminidase.
The target in test [10] is Neuraminidase (Influenza A virus (A/Puerto Rico/8/1934(H1N1)), UniProt P03468). In words: Inhibition of Influenza A virus (A/Puerto Rico/8/1934(H1N1)) neuraminidase using fluorogenic substrate 2'-(4-methylumbelliferyl)-alpha-D-N-acetylneuraminic acid preincubated with inhibitor for 30 mins measured after 15 mins by fluorescence analysis. An outline of the steps:
as §2

The target of test [11] is T1, Neuraminidase. In words: Inhibition of Influenza A virus (A/Brisbane/59/2007(H1N1)) neuraminidase using fluorogenic substrate 2'-(4-methylumbelliferyl)-alpha-D-N-acetylneuraminic acid preincubated with inhibitor for 30 mins measured after 15 mins by fluorescence analysis. The essentials:
as §1

Test [12] is described as follows: Inhibition of influenza B virus neuraminidase. An outline of the steps: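 Purified intact influenza B virions as neuraminidase source. Preincubated 30 min at room temperature with two-fold inhibitor dilutions in 50 mM sodium acetate pH 6.0, 100 μM CaCl2, 320 μM MgCl2, 60 mM NaCl. Then 100 μM 2'-(4-methylumbelliferyl)-α-D-N-acetylneuraminic acid, 15 min at 37 °C, stopped with 5 volumes 0.2 M glycine-NaOH pH 11. Fluorescence read-out. IC50 from log(inhibitor) vs normalized response, cross-checked against the linear region of the fractional-activity curve.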

For test [13], the target named is T1, Neuraminidase. In words: Inhibition of influenza A virus neuraminidase. The essentials: as §2

Where only a bound is given, the exact number is not on record here.

Regarding `CC(C)Cc1cc(C(=O)O)ccc1N1C(=O)CCC1(CO)CO`, the values for the IC50 (in [1]; on Neuraminidase [2]) were 140 µM and 3 µM, respectively.

Take `CCC(C)OCc1cc(C(=O)O)ccc1N1C(=O)CCC1(CO)CO` (centres undefined): the results for the IC50 (on Neuraminidase [3]; against Neuraminidase [2]; in test [4]) were 11 µM, 0.2 µM and 80 µM, respectively.

`O=C(O)c1ccc(N2C(=O)CCC2(CO)CO)c(COCc2ccccc2)c1`: the results for the IC50 against Neuraminidase [3] and against Neuraminidase [2] were 1600 µM and 200 µM, respectively.

As for `CCC(CC)Cc1cc(C(=O)O)ccc1N1C(=O)CCC1(CO)CO`, the IC50 (as a rule, the concentration that gives 50% inhibition) in test [1] was 32 µM; against Neuraminidase [5], 0.2 µM; at Neuraminidase [6], 3.2 µM.

`CCCC(CCC)Cc1cc(C(=O)O)ccc1N1C(=O)CCC1(CO)CO`: the figures for the IC50 (in test [1]; against Neuraminidase [5]) were 190 µM and 0.5 µM, respectively.

Regarding `CCC(CC)Nc1cc(C(=O)O)ccc1N1C(=O)CCC1(CO)CO`, the IC50 against Neuraminidase [7] came out at 271 µM; at Neuraminidase [8] it was 0.49 µM; at Neuraminidase [9], 0.048 µM; in test [10] it was 79 µM.

In the case of `CCC(=Cc1cc(C(=O)O)ccc1N1C(=O)CCC1(CO)CO)CC`, the IC50 in [1] came out at 120 µM; against Neuraminidase [5] it was 0.41 µM; against Neuraminidase [6] it was 3.4 µM.

Regarding `CC(C)OCc1cc(C(=O)O)ccc1N1C(=O)CCC1(CO)CO`, the IC50 was more than 10000 µM against Neuraminidase [11] and 4000 µM against Neuraminidase [2].

In the case of `CCC(CC)OCc1cc(C(=O)O)ccc1N1C(=O)CCC1(CO)CO`, the IC50 stood at 1 µM against Neuraminidase [11], 0.8 µM at Neuraminidase [3], 0.5 µM at Neuraminidase [2] and 30 µM in test [4].

`CC(=O)N[C@H]1[C@H]([C@H](O)[C@H](O)CO)OC(C(=O)O)=C[C@@H]1O` [NEU5AC2EN]: the Ki (in test [12]; on Neuraminidase [13]) was 4 µM in each case.

In the case of `O=C(O)c1ccc(N2C(=O)CCC2(CO)CO)c(COc2ccccc2)c1`, the IC50 at Neuraminidase [3] was found to be 400 µM; against Neuraminidase [2], 40 µM.
